Source: PubChem BioAssay (Johns Hopkins Ion Channel Center)
RGS4 pot: RGS4 potentiators or activators, primary screen, cell-based, HEK293 M3R inducible RGS4, calcium flux; carbachol calcium flux Fluo4; hits give low values; B-score at 10 µM; hit rate 0.92% among 310,000;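 active = B-score of the integrated calcium signal more than 4 SD below the library mean, with starting fluorescence not abnormally high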;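 note: negative B-score means reduced calcium response which marks RGS4 activation or potentiation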
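Reagent: ECmax carbachol challenge; Test system: M3R-expressing HEK293 line, RGS4 induced by doxycycline; Schedule: overnight RGS4 induction, 30 min dye load 37 °C, 20 min compound RT; Detection: calcium dye Fluo4 fluorescence; Read-out: Agonist-evoked peak-minus-minimum fluorescence over baseline, integrated ratio, B score.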
MrgX1 antag: antagonists of human MrgX1 receptor, primary screen, HEK293 cells, Fluo-4 calcium flux. BAM8-22 antagonism; hits give low values. B-score at 10 µM. hit rate 1.3% among 310,000. AID 588676, 2011;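 active = calcium-response B-score plate-corrected more than 3 library SD below zero, starting fluorescence within 5 deviations, no agonist response on first addition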;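 note: peak minus trough fluorescence over baseline after final BAM8-22 challenge near maximal dose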
Target sequence (Q96LB2 whole entry, looked up): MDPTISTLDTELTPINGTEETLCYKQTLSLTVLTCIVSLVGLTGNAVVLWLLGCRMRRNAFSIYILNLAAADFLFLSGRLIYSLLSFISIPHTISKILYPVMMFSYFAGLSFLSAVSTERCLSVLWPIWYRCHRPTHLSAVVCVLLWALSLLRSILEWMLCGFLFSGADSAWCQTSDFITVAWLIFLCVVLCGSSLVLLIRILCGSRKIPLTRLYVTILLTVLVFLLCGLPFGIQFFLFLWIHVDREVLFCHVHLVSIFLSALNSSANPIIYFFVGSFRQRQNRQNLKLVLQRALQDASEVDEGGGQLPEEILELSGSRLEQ
MrgX1 allo act: positive allosteric modulators of MrgX1, primary screen, HEK293 cells, Fluo-4 calcium flux. FDSS; hits give high values. hit rate 0.63% among 310,000. B-score at 10 µM;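 active = plate-corrected calcium response at least 3 library SD above typical, normal starting fluorescence, not activating the receptor alone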;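 note: compound read alongside a low EC10 to EC30 dose of BAM8-22 agonist; peak minus trough fluorescence over baseline measured at the second addition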
MrgX1 ag: agonists of human MrgX1 receptor, primary screen, HEK293 cells, Fluo-4 calcium flux; Mas-related G-protein coupled receptor member X1 (Homo sapiens), Q96LB2; B-score at 10 µM; Fluo-4 calcium fluorescence, agonist mode; hits give high values; AID 588627, 2011; hit rate 0.44% among 310,000;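 active = calcium response B-score plate-corrected fluorescence ratio at least 3 library SD, with starting fluorescence B-score inside 5 SD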
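Assay system: MrgX1-expressing HEK293 cells / Amount: fifteen thousand cells per well / Doses: test compound in the initial addition of three / Timing: cells plated overnight, dye loaded 0.5 h 37 °C, 0.5 h room temperature / Technique: kinetic calcium dye fluorescence, Fluo-4 NW / Control set: positive and negative controls per plate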
RGS4 inh: RGS4 inhibitors, primary screen, cell-based, HEK293 M3R inducible RGS4, calcium flux; hit rate 0.45% among 310,000; Fluo-4 calcium flux; hits give high values; triggered by carbachol at its EC20; Regulator of G-protein signaling 4 (Homo sapiens), P49798; B-score at 10 µM;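 active = B-score, a plate-corrected calcium signal, over three deviations above library mean, with baseline fluorescence within five deviations of library mean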;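 note: RGS4 expression induced by doxycycline in cells with stable M3 receptor; B-score is computed from the integrated fluorescence ratio over baseline after carbachol; higher B-score means a larger calcium signal and so more RGS4 inhibition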
Target sequence (P49798 whole entry, looked up): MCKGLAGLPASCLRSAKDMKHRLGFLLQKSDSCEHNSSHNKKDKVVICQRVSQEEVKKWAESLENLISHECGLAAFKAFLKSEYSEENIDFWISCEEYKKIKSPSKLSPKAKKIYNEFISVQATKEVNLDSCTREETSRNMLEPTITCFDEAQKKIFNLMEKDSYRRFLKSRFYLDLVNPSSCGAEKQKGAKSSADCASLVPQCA
RGS4 block valid: enhanced carbachol calcium response, M3R/RGS4 cells, RGS4 inhibitor project, cell-based, validation screen, HEK293 M3R/RGS4, calcium flux | shares compounds with RGS4 inh | carbachol calcium Fluo-4 fluorescence; carbachol added at its EC20; 0 = buffer wells, 100 = carbachol control | calcium response, % at 10 µM | hit rate 65% among 1,700 | AID 492999, 2010;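 active = duplicate-averaged calcium response above the buffer-only control mean plus 5 SD of those controls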;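 note: integrated fluorescence ratio F max minus min over baseline F0; higher response in RGS4-induced cells means RGS4 inhibition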
RGS4 uninduced: carbachol calcium response in non-induced M3R cells, confirmation, counter-screen for RGS4 inhibitor project, cell-based, HEK293 M3R | shares compounds with RGS4 inh | carbachol calcium Fluo-4; submaximal (EC20) carbachol stimulus; buffer wells 0%, carbachol control wells 100% | activity (percent), % at 10 µM | hit rate 20% among 1,900 | AID 493000, 2010; call rule not given here;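 note: RGS4 induction absent so cells express M3R without RGS4; higher means more calcium signal and flags a non-specific hit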
RGS4 inh ctr2: second counter-screen for RGS4 inhibitors: non-induced cells without carbachol | shares compounds with RGS4 inh | HEK293 M3R/RGS4 non-induced, Fluo-4 calcium, no carbachol; normalised: buffer wells 0%, carbachol wells 100% | calcium response (agonist-mode artifact), % at 10 µM | hit rate 22% among 1,900 | AID 493001;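 active = duplicate-averaged calcium rise in uninduced cells above buffer wells' mean plus 5 SD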
MrgX1 ag reconf: MrgX1 receptor agonists, duplicate retest, confirmation, HEK293 cells, Fluo-4 calcium flux; shares compounds with MrgX1 ag; Fluo-4 calcium fluorescence, FDSS; activation, % at 10 µM; hit rate 78% among 600;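 active = calcium signal rise, corrected for plate position, at least 3 library SD high, with starting brightness within 5 such deviations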
HEK293 Ca flux: nonspecific calcium signal in parental HEK293, confirmation, counter-screen for MrgX1 antagonist project, parental HEK293 cells, Fluo-4 calcium flux. AID 624111, 2012. hit rate 2% among 4,000. Fluo-4 calcium fluorescence, FDSS. fluorescence ratio F(max-min)/F0 at 10 µM. shares compounds with MrgX1 antag;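 active = duplicate-averaged calcium fluorescence ratio at least three times the standard deviation of buffer wells, a nonspecific response in parental cells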
HEK293 Ca counter: calcium response in parental HEK293 cells, primary screen, counter-screen for MrgX1 allosteric activator project, cell-based, Fluo-4 calcium flux, duplicate; shares compounds with MrgX1 antag; Fluo-4 fluorescence ratio; hits give high values; fluorescence ratio F(max-min)/F0 at 10 µM; hit rate 0.4% among 4,000; AID 624114, 2012;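 active = calcium fluorescence ratio, averaged over duplicates, at least 3 SD of the buffer-well ratio, meaning a nonspecific response in receptor-free cells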;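 note: untransfected parental HEK293 lacking MrgX1 used as counterscreen for MrgX1 allosteric activators; fluorescence change taken during the second addition on a kinetic imager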
HEK293 Ca cntr2: calcium response in parental HEK293 cells, primary screen, counter-screen for MrgX1 agonist project, cell-based, Fluo-4 calcium flux, duplicate, agonist mode | fluorescence ratio F(max-min)/F0 at 10 µM | shares compounds with MrgX1 antag | hit rate 8.7% among 4,000 | Fluo-4 calcium fluorescence (FDSS); hits give high values;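 active = calcium fluorescence ratio at least three times the spread of buffer wells, meaning a non-specific response in parental cells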
The depositor's hits bear a star; i = inactive; / = no result given. Most compounds without a hit are left out; they make up all but 3.5% or so of the library.

SMILES	RGS4 pot	MrgX1 antag	MrgX1 allo act	MrgX1 ag	RGS4 inh	RGS4 block valid	RGS4 uninduced	RGS4 inh ctr2	others
CC(=O)c1cc(CN2CCC(n3nccc3NC(=O)c3ccccc3)CC2)cs1	i	i	i	i	i	/	/	/
COC(=O)/C=C/C(=O)Nc1cccc(C(F)(F)F)c1	i	i	i	i	6.69*	13.0%*	44.0%*	i
CN1CCN(C2CCCCC2NS(=O)(=O)c2ccc(Cl)cc2)CC1 (configuration not stated)	i	i	i	i	i	/	/	/
Cc1cc(N2CCOCC2)ccc1/C=C\[N+](=O)[O-]	i	i	i	67*	27.4*	98.0%*	57.0%*	75.0%*
C[N+](C)(C)C/C=C1/COCO1	-9.05*	i	i	66.8*	7.3*	13.5%*	i	386.5%*	MrgX1 ag reconf=328.0%*;HEK293 Ca flux=i;HEK293 Ca counter=i;HEK293 Ca cntr2=67.1*
COc1ccc(OC)c(C2C(C#N)=C(N)Oc3c2c(C)nn3-c2ccc(C)cc2)c1 (configuration not stated)	i	i	i	i	i	/	/	/
CCOC(=O)COc1ccc2c(c1)c(C(C)=O)c(C)n2-c1ccc(OC)cc1	i	i	i	i	i	/	/	/
O=C(C1CCN(S(=O)(=O)c2cccc3cccnc23)CC1)N1CCCCC1	i	i	i	i	i	/	/	/
C/C(=N\NC(=O)CCC(=O)Nc1ccccc1)c1cccs1	i	i	i	i	i	/	/	/
N#CCC(=O)N/N=C\c1cccc(OC/C=C/c2ccccc2)c1	i	i	i	i	i	/	/	/
Cc1ccc2c(c1)Oc1ccccc1C=C2C(=O)O	i	i	i	i	i	/	/	/
COc1ccc(C(=O)c2sc(Nc3ccccc3)nc2N)cc1	i	i	i	i	i	i	i	i
COc1ccc(CS(=O)(=O)/C(Cl)=C(/Cl)C(=O)Nc2ccc(OC)nc2)cc1	i	i	i	46.8*	12.7*	57.0%*	32.0%*	12.0%*	MrgX1 ag reconf=191.0%*;HEK293 Ca flux=i;HEK293 Ca counter=i;HEK293 Ca cntr2=i
O=C(NCCN1C(=O)S/C(=C\c2ccc(Cl)c(Cl)c2)C1=O)C1COc2ccccc2O1 (configuration not stated)	i	i	i	i	4.86*	8.0%*	i	i
Cc1ccc(C(=O)/C=C/c2ccc3ncccc3c2)cc1	i	i	i	i	7.81*	22.0%*	36.5%*	i
Cc1cc(C)n(C(=O)Cn2nc([N+](=O)[O-])c(Br)c2C)n1	i	i	i	i	i	/	/	/
Cc1ccsc1/C=N/NC(=S)NCCc1ccccc1	i	i	i	i	8.58*	18.0%*	i	i
COc1ccc(NC(=O)CCSc2nc(C)cs2)cc1	i	i	i	i	i	/	/	/
COc1ccc(/C=C/C(=O)c2c(O)ccc3c(C)cc(=O)oc23)cc1	i	i	i	i	i	i	i	i
O=C(Nc1ccc2nc3n(c(=O)c2c1)CCCCC3)c1c(F)ccc([N+](=O)[O-])c1F	i	i	i	37.3*	5.16*	33.0%*	i	12.0%*
O=C(CCN1C(=O)C2C3C=CC(C4CC34)C2C1=O)Oc1ccccc1 (configuration not stated)	i	i	i	i	i	/	/	/
CCCCn1c(N)c(N(CC(C)C)C(=O)c2ccc3c(c2)NC(=O)C(C)S3)c(=O)[nH]c1=O (configuration not stated)	i	i	i	i	i	/	/	/
CCN(CC)S(=O)(=O)c1ccc(N2CCOCC2)c(NC(=O)C23CC4CC(CC(Cl)(C4)C2)C3)c1	i	i	i	i	i	/	/	/
Cc1cc(N2CCOCC2)n2ncc(-c3ccc(Cl)cc3)c2n1	i	i	i	i	i	i	i	i
CCCCNc1ccc(C(=O)O)cc1	i	i	i	i	i	/	/	/
OC[C@H]1O[C@@H](O[C@@H]2[C@@H](CO)O[C@@](O)(CO)[C@H]2O)[C@H](O)[C@@H](O)[C@H]1O	i	i	i	i	i	/	/	/
COC(=O)c1ccccc1NC(=O)CC(=O)Nc1ccccc1C(=O)OC	i	i	i	i	i	/	/	/
COc1ccc2ccccc2c1/C=N\NC(=O)c1cccnc1	i	i	i	i	i	/	/	/
Cc1ccc(NC(=O)Cn2c(-c3ccc(F)cc3)cnc2SCC(=O)Nc2c(C)cccc2C)cc1	i	i	i	i	i	/	/	/
